This is an account of results in ChEMBL document CHEMBL1933058, “5-(2-amino-pyrimidin-4-yl)-1H-pyrrole and 2-(2-amino-pyrimidin-4-yl)-1,5,6,7-tetrahydro-pyrrolo[3,2-c]pyridin-4-one derivatives as new classes of selective and orally available Polo-like kinase 1 inhibitors” (Bioorg Med Chem Lett, 2012).

For one data set, the target named is T1, Aurora kinase A (Homo sapiens, UniProt O14965).
T1 sequence (O14965 whole entry): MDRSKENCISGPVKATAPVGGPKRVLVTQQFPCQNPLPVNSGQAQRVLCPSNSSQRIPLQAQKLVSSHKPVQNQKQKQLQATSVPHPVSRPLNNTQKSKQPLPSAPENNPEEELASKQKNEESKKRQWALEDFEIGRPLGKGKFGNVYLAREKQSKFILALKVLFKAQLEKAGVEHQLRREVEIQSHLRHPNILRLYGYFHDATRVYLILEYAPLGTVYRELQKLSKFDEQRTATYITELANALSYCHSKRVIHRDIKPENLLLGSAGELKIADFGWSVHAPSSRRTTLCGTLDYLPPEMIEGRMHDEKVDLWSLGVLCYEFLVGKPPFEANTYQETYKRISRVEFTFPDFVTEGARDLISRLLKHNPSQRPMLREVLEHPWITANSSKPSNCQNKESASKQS
The data set can be described thus: Inhibition of Aurora-A.

Data set [1] has as its target Fibroblast growth factor receptor 1 (Homo sapiens, UniProt P11362). The data set can be described thus: Inhibition of FGFR1.
Data set [2] addresses Vascular endothelial growth factor receptor 3 (Homo sapiens, UniProt P35916). The data set can be described thus: Inhibition of VEGFR3.
Data set [3] concerns A2780. The data set can be described thus: Cell cycle arrest in human A2780 cells assessed as increase of phospho Ser10 histone H3 level at 0.05 to 5 uM after 1 hr by Western blotting analysis. The class given is functional, cell-based. In a few lines:
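A2780 cells got 1 h exposure at 0.05, 0.5 and 5 µM, with nocodazole-treated cells as comparator. Western blot was used to probe the PLK1 substrate marker pSer46 TCTP and the mitotic marker pSer10 histone H3.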
In general terms: Immunoblotting shows a protein as a band on a membrane.

A short description of data set [4]: Intrinsic clearance in human liver microsomes at 1 uM. The class given is ADME, Microsome. As to conditions: read-out: CLH. Background: Liver microsomes are a subcellular fraction often used to study metabolism.
In data set [5] the test system is A2780. The data set can be described thus: Antiproliferative activity against human A2780 cells. Type of data set: functional, cell-based.
For data set [6], the target named is Insulin-like growth factor 1 receptor (Homo sapiens, UniProt P08069). The data set can be described thus: Inhibition of IGFR1.
Insulin-like growth factor 1 receptor, sequence (P08069 31-736 limits assumed): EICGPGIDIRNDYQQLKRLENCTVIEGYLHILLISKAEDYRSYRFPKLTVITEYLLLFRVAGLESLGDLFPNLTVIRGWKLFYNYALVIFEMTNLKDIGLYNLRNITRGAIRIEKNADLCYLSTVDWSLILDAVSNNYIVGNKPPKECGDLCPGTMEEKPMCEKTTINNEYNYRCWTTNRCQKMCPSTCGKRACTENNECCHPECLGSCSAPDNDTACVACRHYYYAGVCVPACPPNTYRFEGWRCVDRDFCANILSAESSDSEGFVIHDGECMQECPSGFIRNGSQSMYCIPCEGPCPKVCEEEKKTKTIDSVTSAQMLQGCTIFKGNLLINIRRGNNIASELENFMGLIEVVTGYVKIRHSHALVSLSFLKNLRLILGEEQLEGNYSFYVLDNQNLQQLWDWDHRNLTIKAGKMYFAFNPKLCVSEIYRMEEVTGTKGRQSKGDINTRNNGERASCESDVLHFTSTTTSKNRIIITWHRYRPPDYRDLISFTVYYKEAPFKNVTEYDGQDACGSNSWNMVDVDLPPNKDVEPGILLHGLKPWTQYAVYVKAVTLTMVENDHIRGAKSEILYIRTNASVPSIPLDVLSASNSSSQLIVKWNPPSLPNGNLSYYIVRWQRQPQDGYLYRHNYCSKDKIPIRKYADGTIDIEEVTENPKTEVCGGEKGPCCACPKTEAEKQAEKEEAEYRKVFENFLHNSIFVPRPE
Insulin-like growth factor 1 receptor, sequence (P08069 741-1367 limits assumed): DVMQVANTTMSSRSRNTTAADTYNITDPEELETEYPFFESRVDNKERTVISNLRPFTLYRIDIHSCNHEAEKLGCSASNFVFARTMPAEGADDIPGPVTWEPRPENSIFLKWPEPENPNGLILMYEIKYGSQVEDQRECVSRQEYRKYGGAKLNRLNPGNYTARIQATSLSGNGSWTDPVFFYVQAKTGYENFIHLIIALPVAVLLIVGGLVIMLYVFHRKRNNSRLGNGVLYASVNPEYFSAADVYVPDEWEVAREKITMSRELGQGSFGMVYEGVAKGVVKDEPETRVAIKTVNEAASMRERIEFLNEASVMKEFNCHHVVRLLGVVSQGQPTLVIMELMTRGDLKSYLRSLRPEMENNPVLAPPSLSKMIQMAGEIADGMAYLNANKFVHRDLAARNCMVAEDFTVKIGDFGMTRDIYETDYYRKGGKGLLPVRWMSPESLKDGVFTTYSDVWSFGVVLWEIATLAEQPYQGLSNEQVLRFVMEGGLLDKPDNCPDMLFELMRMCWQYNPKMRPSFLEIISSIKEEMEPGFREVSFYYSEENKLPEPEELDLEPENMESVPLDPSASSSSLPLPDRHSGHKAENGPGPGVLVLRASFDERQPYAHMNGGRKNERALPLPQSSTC
In data set [7] the target is Serine/threonine-protein kinase PAK 4 (Homo sapiens, UniProt O96013). The data set can be described thus: Inhibition of PAK4.
Serine/threonine-protein kinase PAK 4, sequence (O96013 whole entry): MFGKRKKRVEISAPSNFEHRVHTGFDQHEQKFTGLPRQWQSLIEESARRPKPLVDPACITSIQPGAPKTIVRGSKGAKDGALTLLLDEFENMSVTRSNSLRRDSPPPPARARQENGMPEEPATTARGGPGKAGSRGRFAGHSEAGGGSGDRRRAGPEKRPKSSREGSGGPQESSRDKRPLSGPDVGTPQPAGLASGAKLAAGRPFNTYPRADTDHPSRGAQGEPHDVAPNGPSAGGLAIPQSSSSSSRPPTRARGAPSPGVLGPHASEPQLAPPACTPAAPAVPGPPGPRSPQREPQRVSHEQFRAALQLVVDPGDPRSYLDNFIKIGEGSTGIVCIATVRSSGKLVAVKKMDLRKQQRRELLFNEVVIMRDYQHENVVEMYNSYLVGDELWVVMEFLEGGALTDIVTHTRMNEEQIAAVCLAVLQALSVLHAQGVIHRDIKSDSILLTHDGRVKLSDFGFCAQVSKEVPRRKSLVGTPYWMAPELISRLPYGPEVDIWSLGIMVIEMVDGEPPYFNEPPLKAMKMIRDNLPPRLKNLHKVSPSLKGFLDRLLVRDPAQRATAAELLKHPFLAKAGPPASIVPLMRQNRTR
For data set [8], the system named is A2780. The data set can be described thus: Cell cycle arrest in human A2780 cells assessed as accumulation at G2/M phase at 0.05 to 5 uM after 24 hrs by FACS analysis. The class given is functional, cell-based. In a few lines: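 A2780 cells were exposed for 24 h to 0.05, 0.5 or 5 µM. Cell-cycle distribution was read by flow cytometry (FACS), scoring G2-M accumulation. Nocodazole-treated cells served as positive control.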
In general terms: Flow cytometry measures light scatter and fluorescence of single cells or particles in a stream.

Data set [9] can be described thus: AUC (0 to infinity) in Nu/Nu Balb Harlan mouse at 10 mg/kg, iv. Type of data set: ADME, organism-based. Also noted: time infinity, dose 10 mg/kg, route intravenous. The settings on record: plasma. In a few lines: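 Male Balb Nu/Nu mice (Harlan) received a single 10 mg/kg intravenous dose, n = 3 animals per study. Vehicle was either trifluoroacetate salt in dextrose or free base in 50% PEG 400/glucosate, depending on compound. Parameters were reported as mean ± standard deviation.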

In data set [10] the target is Inhibitor of nuclear factor kappa-B kinase subunit beta (Homo sapiens, UniProt O14920). The data set can be described thus: Inhibition of IKK2.
Data set [11] in a line: Tmax in Nu/Nu Balb Harlan mouse at 10 mg/kg, po. Type of data set: ADME, organism-based. Also noted: dose 10 mg/kg, route oral. The settings on record: in vivo.
Data set [12] can be described thus: Oral bioavailability in Nu/Nu Balb Harlan mouse at 10 mg/kg. Type of data set: ADME, organism-based. As to conditions: in vivo.
Data set [13] in a line: Inhibition of CK2.
The target of data set [14] is Serine/threonine-protein kinase Chk1 (Homo sapiens, UniProt O14757). The data set can be described thus: Inhibition of CHK1.
Serine/threonine-protein kinase Chk1, sequence (O14757 whole entry): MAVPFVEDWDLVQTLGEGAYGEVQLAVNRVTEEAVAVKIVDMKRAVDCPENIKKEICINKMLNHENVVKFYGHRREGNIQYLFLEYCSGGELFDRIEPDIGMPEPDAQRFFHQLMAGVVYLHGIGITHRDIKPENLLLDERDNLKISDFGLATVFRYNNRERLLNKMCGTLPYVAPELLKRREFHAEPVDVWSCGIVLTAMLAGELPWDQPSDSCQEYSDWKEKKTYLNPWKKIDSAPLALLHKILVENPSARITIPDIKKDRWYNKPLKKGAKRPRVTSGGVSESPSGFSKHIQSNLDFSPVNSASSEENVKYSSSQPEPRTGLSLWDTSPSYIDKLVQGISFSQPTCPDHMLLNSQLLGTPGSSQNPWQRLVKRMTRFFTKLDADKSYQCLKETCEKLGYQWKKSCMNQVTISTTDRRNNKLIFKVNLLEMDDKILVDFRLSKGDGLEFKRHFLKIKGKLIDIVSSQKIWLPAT
Another data set relates to MOLM-13. The data set can be described thus: Antiproliferative activity against human MOLM13 cells. Type of data set: functional, cell-based.
Data set [15] concerns the target Tyrosine-protein kinase JAK2 (Homo sapiens, UniProt O60674). The data set can be described thus: Inhibition of JAK2.

Active and inactive are the calls of the source. The rule behind the calls is not given here.

Vascular endothelial growth factor receptor 3, sequence (P35916 whole entry): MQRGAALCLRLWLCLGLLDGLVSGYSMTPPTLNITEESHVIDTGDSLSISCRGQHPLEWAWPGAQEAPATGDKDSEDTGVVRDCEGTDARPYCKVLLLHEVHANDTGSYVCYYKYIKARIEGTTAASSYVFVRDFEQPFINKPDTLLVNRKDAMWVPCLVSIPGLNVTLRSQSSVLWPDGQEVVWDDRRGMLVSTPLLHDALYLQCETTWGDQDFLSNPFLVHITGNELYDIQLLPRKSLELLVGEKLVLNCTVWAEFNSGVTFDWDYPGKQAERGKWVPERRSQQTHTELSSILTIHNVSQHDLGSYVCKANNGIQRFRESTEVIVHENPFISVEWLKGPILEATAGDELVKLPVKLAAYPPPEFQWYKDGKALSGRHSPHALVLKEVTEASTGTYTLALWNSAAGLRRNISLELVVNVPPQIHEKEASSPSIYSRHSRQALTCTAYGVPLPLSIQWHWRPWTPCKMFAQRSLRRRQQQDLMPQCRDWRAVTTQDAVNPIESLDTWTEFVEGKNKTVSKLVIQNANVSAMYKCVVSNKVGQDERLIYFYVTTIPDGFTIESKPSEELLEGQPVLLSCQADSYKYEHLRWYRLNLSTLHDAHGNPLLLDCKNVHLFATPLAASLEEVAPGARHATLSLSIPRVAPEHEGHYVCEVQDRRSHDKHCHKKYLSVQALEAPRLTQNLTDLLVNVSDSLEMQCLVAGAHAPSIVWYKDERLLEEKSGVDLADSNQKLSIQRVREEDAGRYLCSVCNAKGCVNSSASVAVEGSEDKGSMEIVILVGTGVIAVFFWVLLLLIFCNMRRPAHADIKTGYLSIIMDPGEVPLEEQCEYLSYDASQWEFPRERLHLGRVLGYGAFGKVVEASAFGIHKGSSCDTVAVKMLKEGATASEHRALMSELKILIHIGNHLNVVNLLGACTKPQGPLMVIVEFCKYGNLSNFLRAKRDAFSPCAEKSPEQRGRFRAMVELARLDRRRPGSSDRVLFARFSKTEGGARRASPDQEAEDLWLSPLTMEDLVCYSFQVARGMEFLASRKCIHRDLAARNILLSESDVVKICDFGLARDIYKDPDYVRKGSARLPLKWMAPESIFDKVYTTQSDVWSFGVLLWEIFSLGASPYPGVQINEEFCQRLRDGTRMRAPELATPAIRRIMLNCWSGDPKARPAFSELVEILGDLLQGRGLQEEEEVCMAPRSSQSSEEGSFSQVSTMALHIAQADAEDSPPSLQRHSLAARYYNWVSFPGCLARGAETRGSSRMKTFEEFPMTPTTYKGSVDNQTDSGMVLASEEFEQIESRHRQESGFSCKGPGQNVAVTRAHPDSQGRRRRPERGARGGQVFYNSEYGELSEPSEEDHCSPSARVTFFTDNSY
Tyrosine-protein kinase JAK2, sequence (O60674 whole entry): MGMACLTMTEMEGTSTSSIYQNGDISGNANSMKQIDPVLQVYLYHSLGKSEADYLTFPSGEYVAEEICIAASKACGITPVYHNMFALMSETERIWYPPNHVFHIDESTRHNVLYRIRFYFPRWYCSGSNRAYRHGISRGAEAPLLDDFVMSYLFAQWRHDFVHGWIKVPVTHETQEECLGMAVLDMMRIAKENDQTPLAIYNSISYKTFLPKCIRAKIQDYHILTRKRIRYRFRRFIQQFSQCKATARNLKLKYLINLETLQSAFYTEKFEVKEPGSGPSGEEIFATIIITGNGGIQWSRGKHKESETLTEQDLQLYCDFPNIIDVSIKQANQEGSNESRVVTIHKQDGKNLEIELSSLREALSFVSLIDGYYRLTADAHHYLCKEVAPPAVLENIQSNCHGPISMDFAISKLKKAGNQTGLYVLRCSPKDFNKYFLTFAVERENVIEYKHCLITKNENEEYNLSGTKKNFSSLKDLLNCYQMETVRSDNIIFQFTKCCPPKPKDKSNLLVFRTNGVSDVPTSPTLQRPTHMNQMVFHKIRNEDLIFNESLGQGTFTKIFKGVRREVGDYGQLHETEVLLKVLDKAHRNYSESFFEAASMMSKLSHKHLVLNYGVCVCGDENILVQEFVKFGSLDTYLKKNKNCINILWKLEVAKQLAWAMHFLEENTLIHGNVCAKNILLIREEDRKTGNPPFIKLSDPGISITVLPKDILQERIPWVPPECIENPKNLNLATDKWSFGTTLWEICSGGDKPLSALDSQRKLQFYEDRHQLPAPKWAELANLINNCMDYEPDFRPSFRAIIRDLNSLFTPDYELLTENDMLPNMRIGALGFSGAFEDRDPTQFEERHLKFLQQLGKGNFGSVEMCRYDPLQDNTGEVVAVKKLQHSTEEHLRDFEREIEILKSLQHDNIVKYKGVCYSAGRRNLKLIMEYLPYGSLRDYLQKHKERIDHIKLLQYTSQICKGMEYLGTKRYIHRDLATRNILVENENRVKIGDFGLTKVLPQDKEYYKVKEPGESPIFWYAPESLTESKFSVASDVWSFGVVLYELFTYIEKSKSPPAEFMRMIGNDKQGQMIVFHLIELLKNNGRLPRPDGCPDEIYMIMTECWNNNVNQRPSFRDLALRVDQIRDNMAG

For orientation: IC50 means the point on the concentration scale where inhibition reaches its midpoint. The AUC(0-inf) is total exposure, with the tail of the curve extrapolated. Low readings indicate low exposure, high ones high exposure. As usually defined, the Tmax is the time at which the peak concentration occurs. One may read the bioavailability as dose-corrected exposure relative to a reference, in per cent. A low value points to poor availability. For the compound `CN1CCN(c2ccc(OC(F)(F)F)c(Nc3nccc(-c4cc5c(n4C)CCNC5=O)n3)c2)CC1`, the IC50 against Aurora kinase A was > 10 µM; in [1], > 10 µM; in data set [2], > 10 µM; in the data set with A2780 [5], 0.037 µM; in data set [6] it was > 10 µM; in data set [7] it was > 10 µM. For the same compound, the IC50 in data set [10] is > 10 µM; in [13] it was 0.42 µM; in data set [14], > 10 µM; in the data set on MOLM-13, 0.021 µM; in [15], > 10 µM. Besides, the result in the data set with A2780 [3] and with A2780 [8] was Active. In addition, the CLint scaled at 1 µM in [4] is 16.5 mL/min/kg. Further, the AUC(0-inf) in data set [9] was determined as 5.78 µM·h. In data set [11], the Tmax is 1.5 h. Besides, the bioavailability in data set [12] stood at 52%.
